KCNK3 inh: human KCNK3 channel inhibitors, primary screen, CHO cells, FluxOR thallium flux, B-score | Potassium channel subfamily K member 3 (Homo sapiens), O14649 | B-score at 10 µM | FluxOR fluorescence; active compounds read low | 340,000 tested, 0.84% active;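 active = B-score under library mean minus 4 SD, starting fluorescence ratio at most library mean plus 5 SD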;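 note: more negative B-score means stronger inhibition of thallium flux through KCNK3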
KCNQ1 act: potentiators or activators of KCNQ1 channel, primary screen, cell-based, thallium flux, high-throughput; CHO-K1 KCNQ1, thallium flux FluxOR fluorescence; active compounds read high; B-score at 10 µM; AID 2648, 2010; 310,000 tested, 0.35% active;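 active = fluorescence ratio B-score, a plate-corrected score, at least three library SD, with initial intensity B-score within 5 SD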
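Schedule – 37 °C overnight plating, 90-min dark dye load, 20-min compound pretreatment · System – stable KCNQ1 CHO-K1 line · Probe or stimulus – thallium- and potassium-containing depolarizing buffer · Measured by – kinetic FluxOR fluorescence, 10 s baseline plus 110 s post-stimulus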
KCC2 mod: KCC2 cotransporter modulators, thallium flux, primary screen, cell-based, HEK293 KCC2, FluoZin-2 fluorescence, MLSMR; Solute carrier family 12 member 5 (Homo sapiens), Q9H2X9; KCC2 cells, thallium flux FluoZin-2 fluorescence; B-score of Tl+ flux slope (higher = more flux/activation; lower = inhibition) at 10 µM; 190,000 tested, 2.2% active; AID 1456, 2008;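 active = thallium flux slope and its plate-corrected score both differing from the plate sample mean at a set confidence after two filtering rounds, in either direction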;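 note: slope of fluorescence scaled to starting intensity during 10 to 20 s after thallium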
KCNK9 block: KCNK9 potassium channel inhibitors, primary screen, HEK293 cells, thallium flux. Potassium channel subfamily K member 9 (Homo sapiens), Q9NPC2. FluxOR thallium flux fluorescence; active compounds read low. B-score at 10 µM. 310,000 tested, 1.2% active. AID 488922, 2010;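 active = ratio B-score over 3 SD below the library mean, with starting fluorescence within 5 SD of its mean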;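 note: negative B-score means less thallium flux so channel inhibition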
Target sequence (Q9NPC2 whole entry, looked up): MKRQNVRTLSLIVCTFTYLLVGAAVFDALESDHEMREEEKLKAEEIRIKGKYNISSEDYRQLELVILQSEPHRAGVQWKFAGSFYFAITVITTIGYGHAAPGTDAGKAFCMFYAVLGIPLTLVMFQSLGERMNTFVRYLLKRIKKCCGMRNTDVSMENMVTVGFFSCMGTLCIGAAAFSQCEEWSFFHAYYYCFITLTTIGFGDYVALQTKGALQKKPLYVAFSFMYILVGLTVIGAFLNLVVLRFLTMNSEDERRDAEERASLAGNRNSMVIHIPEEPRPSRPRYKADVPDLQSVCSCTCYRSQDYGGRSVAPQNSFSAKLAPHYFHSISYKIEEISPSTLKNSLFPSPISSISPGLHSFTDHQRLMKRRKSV
hERG rescue: hERG rescue from dofetilide block, primary screen, cell-based, CHO-hERG, FluxOR thallium flux, dofetilide IC70. dofetilide IC70 present. activation (rescue from dofetilide block), less the hit threshold, % at 10 µM. 310,000 tested, 0.51% active;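 active = activation above the mean of controls blocked by dofetilide plus 5 SD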;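 note: thallium influx through hERG after potassium depolarization seen as dye fluorescence rise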
KCNQ1 inh: inhibitors of human KCNQ1 channel, primary screen, cell-based, thallium flux, high-throughput. Potassium voltage-gated channel subfamily KQT member 1 (Homo sapiens), P51787. CHO-K1 KCNQ1, FluxOR thallium flux fluorescence; active compounds read high. B-score at 10 µM. 310,000 tested, 1.3% active;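 active = compounds whose thallium flux B-score, printed positive for inhibition, exceeds three library SD while starting fluorescence stays within three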;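 note: channel opened by potassium depolarization with thallium stimulus after 20 min compound exposure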
KCNK3 confirm: retest of human KCNK3 channel inhibitors, confirmation, CHO cells, FluxOR thallium flux, triplicate. 2,400 tested, 99% active. shares compounds with KCNK3 inh. ratio percent of control, % at 10 µM. FluxOR fluorescence; 0% buffer, 100% carvedilol maximal block;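 active = ratio percent of control, averaged over triplicates, above buffer control mean plus 5 SD, cut at about 64% in these data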;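 note: ratio is the fluorescence rise from min to max over baseline after thallium stimulus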
KCNK3 uninduced: thallium flux inhibition in non-induced cells, primary screen, counter-screen for KCNK3 inhibitor project, cell-based, non-induced KCNK3 line, FluxOR thallium, triplicate; non-induced KCNK3 parental cells; active compounds read low; AID 651747, 2012; thallium flux ratio (lower = more inhibition) at 10 µM; shares compounds with KCNK3 inh; 2,400 tested, 40% active;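 active = thallium flux ratio, averaged over three wells, more than 5 SD below the buffer control mean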;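 note: host cells are CHO cells without KCNK3 induction; ratio is peak minus trough fluorescence over baseline then normalized to buffer controls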
Starred values were filed as active, the others as inactive; i = inactive; nt = not tested or not shown. Most compounds without a hit are left out; they make up all but 4.1% or so of the library.

SMILES	KCNK3 inh	KCNQ1 act	KCC2 mod	KCNK9 block	hERG rescue	KCNQ1 inh	KCNK3 confirm	KCNK3 uninduced
CCOC(=O)c1cccc(N2C(=O)C3C(C2=O)C2C=CC3C23CC3)c1 (stereo not drawn)	-18*	i	0.63	i	-8	i	92*	i
CCC(CC)Nc1ccc(C(CC(N)=O)NC(=O)c2ccccc2)cc1[N+](=O)[O-] (stereo not drawn)	i	i	nt	i	-11	i	nt	nt
CC(C)c1ccccc1-n1c(SCC(=O)c2ccc3c(c2)NC(=O)CO3)nc2ccccc2c1=O	-11*	i	-0.014	-7.4*	-22	6*	115*	0.15*
C=CCC1(NCc2ccco2)CCN(CC)CC1	i	i	-0.28	i	-9	i	nt	nt
CN(CC(=O)Nc1ccccc1Br)C(=O)c1cccnc1Nc1cccc(C(F)(F)F)c1	-12*	i	nt	i	-11	i	126*	0.13*
Cc1oc(-c2cccc(Cl)c2)nc1CN1CCCC(C(=O)NC(C)c2ccc3c(c2)OCCO3)C1 (stereo not drawn)	-11*	i	nt	i	-14	i	127*	0.12*
C/C(=N\NC(=O)c1cccnc1)c1ccc(Br)cc1	i	i	nt	i	-4	i	nt	nt
Cc1ccc(NC(=O)c2c(C(F)(F)F)nn(C)c2SCc2ccc(Cl)cc2)cc1C	-10*	i	-1.3	i	-9	i	110*	0.16*
COc1ccc(Br)cc1/C=N/NC(=O)c1nc(-c2ccccc2)n2c1CCCCC2	-12*	i	-2.6	i	-8	6*	113*	0.14*
CC(C)CC(=O)Nc1nnc(-c2ccco2)s1	i	i	0.34	i	-2	i	nt	nt
O=C(COC(=O)/C=C/c1ccccc1)NCCNC(=O)COC(=O)/C=C/c1ccccc1	i	i	nt	i	-4	i	nt	nt
COc1ccc(OC)c2nc3c(cc12)CCC3	i	i	nt	i	-3	i	nt	nt
CC1(C)C(=O)Nc2ccccc2N1C(=O)COC(=O)CSc1ccc(Cl)cc1	i	nt	nt	nt	nt	nt	nt	nt
Cc1ccc(NC(=O)c2cc(C)nc3ccccc23)c(Br)c1	-10*	i	nt	-8*	1	i	94*	i
O=C(O)c1ccc(CSc2nc(-c3ccc(Cl)cc3)cc(C(F)(F)F)n2)cc1	i	i	-1.2	i	-1	i	nt	nt
CCOc1ccccc1N1CCN(C(=O)CCCN2C(=O)c3cccc4cccc(c34)C2=O)CC1	i	i	-2.2	i	-19	i	nt	nt
COc1ccc(CNc2oc(Cc3cccc4ccccc34)nc2C#N)cc1	-14*	i	-5.2*	i	-9	i	91*	0.15*
CC(=O)Nc1cc(C(=O)OC(C(=O)c2ccccc2)c2ccccc2)ccc1C (stereo not drawn)	-10*	i	-0.25	i	-19	i	79*	i
CCc1ccc2c(c1)C1(NN=C(c3ccc(C)cc3)S1)C(=O)N2 (stereo not drawn)	-8.7*	i	-0.14	i	-23	7*	106*	0.11*
Cc1ccccc1CN1C(=O)c2ccccc2Sc2ccc(C(=O)NCCN3CCOCC3)cc21	i	i	nt	i	-13	i	nt	nt

Bioassay records deposited in PubChem by several laboratories.
